Tests used:
[1] = Inhibition of LPS induced NF-kappa-B transcriptional activity in mouse RAW264.7 cells after 20 hrs by SEAP reporter assay; format: cell-based; details: RAW264.7, 20 h
In short: (§1)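 RAW 264.7 cells stably transfected with an NF-κB-driven SEAP reporter, stimulated with LPS. Culture supernatants were heated to 65 °C for 5 min, then reacted in the dark with 4-methylumbelliferyl phosphate (500). SEAP activity was read as RFU at ex 360/em 450 nm. Results are given as IC50 or as % inhibition at 30, from three independent experiments, each averaged from triplicates.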

RAW264.7 = assay: Inhibition of LPS induced NF-kappa-B transcriptional activity in mouse RAW264.7 cells at 30 uM after 20 hrs by SEAP reporter assay; format: cell-based; in short: as §1

| Structure (SMILES) | IC50 [1] [µM] | inhibition (RAW264.7) [%] |
| --- | --- | --- |
| c1ccc(Cc2nc3ccccc3[nH]2)cc1 [BENDAZOL] | 18.4 | 43 |
| COc1ccc(Cc2nc3ccccc3s2)cc1 | 9 | 67 |
| Oc1ccc(Cc2nc3ccccc3[nH]2)cc1 | 6 | 75 |
| Oc1ccc(Cc2nc3ccccc3[nH]2)cc1O | 6 | 75 |
| COc1ccc(Cc2nc3ccccc3[nH]2)cc1 | 1.7 | 90 |
| Clc1ccc(-c2nc3ccccc3[nH]2)cc1 | > 30 | 12 |
| COc1cc(Cc2nc3ccccc3[nH]2)cc(OC)c1OC | > 30 | 32 |
| Clc1ccccc1Cc1nc2ccccc2[nH]1 | > 30 | 33 |
| Clc1cccc(Cc2nc3ccccc3[nH]2)c1 | 10 | 66 |
| COc1ccc(-c2nc3ccccc3[nH]2)cc1 | > 30 | 22 |
| COc1ccc(Cc2nc3cc(Cl)ccc3[nH]2)cc1 | 10 | 66 |
| CS(=O)(=O)c1ccc(Cc2nc3ccccc3[nH]2)cc1 | 28 | 43 |
| COc1ccc(Cc2nc3cc(OC)ccc3[nH]2)cc1 | > 30 | 61 |
| Clc1ccc(Cc2nc3ccccc3[nH]2)cc1 | 2.4 | 85 |
| c1ccc(-c2nc3ccccc3[nH]2)cc1 | > 30 | 22 |
| COc1ccc2[nH]c(Cc3ccccc3)nc2c1 | 18 | 45 |
| COc1ccccc1Cc1nc2ccccc2[nH]1 | 2.4 | 85 |
| O=[N+]([O-])c1ccc(Cc2nc3ccccc3[nH]2)cc1 | 12 | 64 |
| Clc1ccc2[nH]c(Cc3ccccc3)nc2c1 | > 30 | 31 |
| CC(C)CCOc1cccc(O)c1C(=O)/C=C/c1ccc(O)cc1 | 10 | – |
| COc1ccc(CCc2nc3ccccc3[nH]2)cc1 | > 30 | 50 |
| COc1ccc(Cc2nc3ccccc3o2)cc1 | > 30 | 42 |
| FC(F)(F)c1ccc(Cc2nc3ccccc3[nH]2)cc1 | 16.4 | 55 |
| Clc1ccc(Cc2nc3cc(Cl)ccc3[nH]2)cc1 | 5 | 76 |
| Nc1ccc(Cc2nc3ccccc3[nH]2)cc1 | > 30 | 40 |
| COc1ccc(Cc2nc3ccccc3[nH]2)cc1OC | > 30 | 32 |
| Clc1ccc(Cc2nc3ccccc3[nH]2)cc1Cl | 15 | 63 |
| c1ccc(Cc2nc3ccccc3o2)cc1 | > 30 | 33 |
| Cc1ccc(Cc2nc3ccccc3[nH]2)cc1 | 19 | 60 |
